Measurements from different studies.
Each line is one published result; the experiments were not run side by side. pKd: −log10 of the molar value.
MTOR: Serine/threonine-protein kinase mTOR (MTOR, Homo sapiens, UniProt P42345)
HSP90B1: Endoplasmin (HSP90B1, Canis lupus familiaris, UniProt P41148)
SMARCA2 bromodomain: SWI/SNF-related matrix-associated actin-dependent regulator of chromatin subfamily A member 2, bromodomain (SMARCA2, Homo sapiens, UniProt P51531)

The pKd of `C=CC(=O)N1CCC(C(=O)N(C)CC(=O)N2CCN(c3nc(-c4cnc(N)nc4C(F)F)nc(N4CCOCC4)n3)CC2)CC1` is reported as 7.59 (MTOR; binding, competition with immobilised ligand).
`COC(=O)c1c(O)cc(O)c(Cl)c1CCC(=O)Nc1ccccc1Cl` gave a pKd of 5.73 (HSP90B1; ligand displacement, FP).
`CC1(C)[C@@H]2CC[C@@]1(C)C(=O)C2` has a pKd of 5.92 (Camphor 5-monooxygenase (camC, Pseudomonas putida, UniProt P00183); binding, ITC).
For `c1cncc(-c2cccc(Nc3nccc(NC4CCCCC4)n3)c2)c1`, the pKd was 6.46 (Non-receptor tyrosine-protein kinase TYK2, JH1 (TYK2, Homo sapiens, UniProt P29597); binding, competition with immobilised ligand).
`Cc1cc2nc3c(=O)[nH]c(=O)nc-3n(C[C@H](O)[C@H](O)[C@H](O)COP(=O)(O)OP(=O)(O)OC[C@H]3O[C@@H](n4cnc5c(N)ncnc54)[C@H](O)[C@@H]3O)c2cc1C` gave a pKd of 8.15 (DAZ-associated protein 1 (Homo sapiens, UniProt Q96EP5); binding; lysate).
`COC(=O)c1c(O)cc(O)c(Cl)c1CCC(=O)Nc1ccccn1` gave a pKd of 6.09 (HSP90B1; ligand displacement, FP).
The pKd of `Cc1ncsc1-c1ccc(CNC(=O)[C@@H]2C[C@@H](O)CN2C(=O)[C@@H](NC(=O)C2(F)CC2)C(C)(C)C)c(OCCOc2ccc(CN3CCN(c4cc(-c5ccccc5O)nnc4N)CC3)cc2)c1` is reported as 5.74 (SMARCA2 bromodomain; binding, SPR).
For `COC(=O)c1c(O)cc(O)c(Cl)c1CCC(=O)Nc1nncs1`, the pKd was 5.81 (HSP90B1; ligand displacement, FP).
The pKd of `O=P(O)(O)O[C@H]1[C@H](O)[C@@H](OP(=O)(O)O)[C@H](OP(=O)(O)O)[C@@H](OP(=O)(O)O)[C@H]1O` is reported as 6.36 (PREX1 (Homo sapiens, UniProt Q8TCU6); binding, ITC).
With `Cc1nc(NC(=O)N2CCC[C@H]2C(N)=O)sc1-c1ccnc(C(C)(C)C(F)(F)F)c1` the pKd was 6.19 (MTOR; binding, competition with immobilised ligand).
With `O=C1OC2(c3ccc(O)cc3Oc3cc(O)ccc32)c2ccccc21` the pKd was 5.42 (Lysozyme C (LYZ, Gallus gallus, UniProt P00698); binding, fluorescence).
For `N=c1ccc2c(-c3ccc(C(=O)NCCCCCCn4cc(CCCC(=O)Nc5nc6ccc(Cl)cc6c6nc(-c7ccco7)nn56)nn4)cc3C(=O)O)c3ccc(N)c(S(=O)(=O)O)c3oc-2c1S(=O)(=O)O`, the pKd was 8.29 (Adenosine receptor A3 (ADORA3, Homo sapiens, UniProt P0DMS8); binding, flow cytometry).
The pKd of `CCCN1CCN(c2ccc(-c3cncc(Cl)c3N3CCC4(CCNC4=O)CC3)cc2)CC1` is reported as 5.46 (Protein kinase C delta type (PRKCD, Homo sapiens, UniProt Q05655); cell-free assay; lysate).
For `NC(=O)c1ccc(-c2nc(-c3ccc4c(c3)OCO4)c(-c3ccccn3)[nH]2)cc1`, the pKd was less than 5.00 (Epidermal growth factor receptor (EGFR, Homo sapiens, UniProt P00533); binding).
The pKd of `Cc1ncsc1-c1ccc(CNC(=O)[C@@H]2C[C@H](O)CN2C(=O)[C@@H](NC(=O)C2(F)CC2)C(C)(C)C)c(OCCc2ccc(CN3CCN(c4cc(-c5ccccc5O)nnc4N)CC3)cc2)c1` is reported as 5.92 (SMARCA2 bromodomain; binding, SPR).
The pKd of `COC(=O)c1c(O)cc(O)c(Cl)c1CCC(=O)Nc1nccs1` is reported as 5.97 (HSP90B1; ligand displacement, FP).
With `CC(=O)N[C@H]1[C@H](O[C@H]2[C@H](O)[C@@H](NC(C)=O)C(O)O[C@@H]2CO)O[C@H](CO)[C@@H](O[C@@H]2O[C@H](CO)[C@@H](O)[C@H](O)[C@H]2NC(C)=O)[C@@H]1O` (some centres unmarked) the pKd was 2.51 (Chitotriosidase-1 (Homo sapiens, UniProt Q13231); binding).
